Legend:
Activated CDC42 kinase 1 = Activated CDC42 kinase 1 (Homo sapiens, UniProt Q07912); assay: Inhibition of recombinant GST-tagged human TNK2 catalytic/cytoplasmic domain (110 to 476 residues) expressed in baculovirus expression system by LanthaScreen assay
[1] = molecular target: Mitogen-activated protein kinase kinase kinase 19 (Homo sapiens) (UniProt Q56UN5); assay: Binding affinity to wild-type human partial length YSK4 (T1019 to H1328 residues) expressed in mammalian expression system assessed as residual binding level at 1 uM by Kinomescan method relative to control
[2] = molecular target: Receptor-interacting serine/threonine-protein kinase 2 (Homo sapiens) (UniProt O43353); assay: Binding affinity to wild-type human partial length RIPK2 (M1 to K310 residues) expressed in bacterial expression system assessed as residual binding level at 1 uM by Kinomescan method relative to control
[3] = molecular target: Serine/threonine-protein kinase BRSK2 (Homo sapiens) (UniProt Q8IWQ3); assay: Binding affinity to wild-type human full length BRSK2 (M1 to L674 residues) expressed in bacterial expression system assessed as residual binding level at 1 uM by Kinomescan method relative to control
[4] = molecular target: Death-associated protein kinase 3 (Homo sapiens) (UniProt O43293); assay: Binding affinity to wild-type human partial length DAPK3 (M1 to A277 residues) expressed in bacterial expression system assessed as residual binding level at 1 uM by Kinomescan method relative to control
Death-associated protein kinase 3 (Homo sapiens), sequence (O43293 whole entry, looked up, the tested form may be a part): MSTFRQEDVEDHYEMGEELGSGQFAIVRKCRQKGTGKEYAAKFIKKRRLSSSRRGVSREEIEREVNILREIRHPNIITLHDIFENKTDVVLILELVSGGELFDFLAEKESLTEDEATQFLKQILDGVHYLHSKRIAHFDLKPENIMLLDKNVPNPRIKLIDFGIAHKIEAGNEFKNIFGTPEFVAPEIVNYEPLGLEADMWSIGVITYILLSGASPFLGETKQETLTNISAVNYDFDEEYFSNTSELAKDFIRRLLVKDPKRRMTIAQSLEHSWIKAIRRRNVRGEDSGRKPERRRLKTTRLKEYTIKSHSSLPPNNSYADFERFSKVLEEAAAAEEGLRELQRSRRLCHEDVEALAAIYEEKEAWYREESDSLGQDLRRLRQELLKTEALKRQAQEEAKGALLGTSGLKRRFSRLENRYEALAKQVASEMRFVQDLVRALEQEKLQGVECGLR

[5] = molecular target: Mitogen-activated protein kinase 8 (Homo sapiens) (UniProt P45983); assay: Binding affinity to wild-type human full length JNK1 (M1 to Q384 residues) expressed in mammalian expression system assessed as residual binding level at 1 uM by Kinomescan method relative to control
Procedure, shortened: (§1)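 Single-point kinome-wide KINOMEscan binding panel, test compound at 1 μM, run by the provider's standard protocol.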

[6] = Drug uptake in mouse plasma at 10 mg/kg, po after 8 hrs; format: ADME, organism-based
[7] = molecular target: Casein kinase I isoform alpha (Homo sapiens) (UniProt P48729); assay: Binding affinity to wild-type human partial length CSNK1A1 (M1 to L450 residues) expressed in mammalian expression system assessed as residual binding level at 1 uM by Kinomescan method relative to control
[8] = molecular target: Mitogen-activated protein kinase kinase kinase 15 (Homo sapiens) (UniProt Q6ZN16); assay: Binding affinity to wild-type human partial length MAP3K15 (T625 to L932 residues) expressed in mammalian expression system assessed as residual binding level at 1 uM by Kinomescan method relative to control
[9] = molecular target: cAMP-dependent protein kinase catalytic subunit beta (Homo sapiens) (UniProt P22694); assay: Binding affinity to wild-type human full length PKAC-beta (M1 to F351 residues) expressed in bacterial expression system assessed as residual binding level at 1 uM by Kinomescan method relative to control; procedure, shortened: as §1
[10] = molecular target: Dual specificity protein kinase TTK (Homo sapiens) (UniProt P33981); assay: Binding affinity to wild-type human partial length TTK (N505 to V798 residues) expressed in bacterial expression system assessed as residual binding level at 1 uM by Kinomescan method relative to control
[11] = molecular target: Serine/threonine-protein kinase mTOR (Homo sapiens) (UniProt P42345); assay: Binding affinity to wild-type human partial length MTOR (L1382 to W2549 residues) expressed in mammalian expression system assessed as residual binding level at 1 uM by Kinomescan method relative to control
[12] = molecular target: Mitogen-activated protein kinase kinase kinase kinase 4 (Homo sapiens) (UniProt O95819); assay: Binding affinity to wild-type human partial length MAP4K4 (M1 to R310 residues) expressed in bacterial expression system assessed as residual binding level at 1 uM by Kinomescan method relative to control
Mitogen-activated protein kinase kinase kinase kinase 4 (Homo sapiens), sequence (O95819 2-1239 limits assumed): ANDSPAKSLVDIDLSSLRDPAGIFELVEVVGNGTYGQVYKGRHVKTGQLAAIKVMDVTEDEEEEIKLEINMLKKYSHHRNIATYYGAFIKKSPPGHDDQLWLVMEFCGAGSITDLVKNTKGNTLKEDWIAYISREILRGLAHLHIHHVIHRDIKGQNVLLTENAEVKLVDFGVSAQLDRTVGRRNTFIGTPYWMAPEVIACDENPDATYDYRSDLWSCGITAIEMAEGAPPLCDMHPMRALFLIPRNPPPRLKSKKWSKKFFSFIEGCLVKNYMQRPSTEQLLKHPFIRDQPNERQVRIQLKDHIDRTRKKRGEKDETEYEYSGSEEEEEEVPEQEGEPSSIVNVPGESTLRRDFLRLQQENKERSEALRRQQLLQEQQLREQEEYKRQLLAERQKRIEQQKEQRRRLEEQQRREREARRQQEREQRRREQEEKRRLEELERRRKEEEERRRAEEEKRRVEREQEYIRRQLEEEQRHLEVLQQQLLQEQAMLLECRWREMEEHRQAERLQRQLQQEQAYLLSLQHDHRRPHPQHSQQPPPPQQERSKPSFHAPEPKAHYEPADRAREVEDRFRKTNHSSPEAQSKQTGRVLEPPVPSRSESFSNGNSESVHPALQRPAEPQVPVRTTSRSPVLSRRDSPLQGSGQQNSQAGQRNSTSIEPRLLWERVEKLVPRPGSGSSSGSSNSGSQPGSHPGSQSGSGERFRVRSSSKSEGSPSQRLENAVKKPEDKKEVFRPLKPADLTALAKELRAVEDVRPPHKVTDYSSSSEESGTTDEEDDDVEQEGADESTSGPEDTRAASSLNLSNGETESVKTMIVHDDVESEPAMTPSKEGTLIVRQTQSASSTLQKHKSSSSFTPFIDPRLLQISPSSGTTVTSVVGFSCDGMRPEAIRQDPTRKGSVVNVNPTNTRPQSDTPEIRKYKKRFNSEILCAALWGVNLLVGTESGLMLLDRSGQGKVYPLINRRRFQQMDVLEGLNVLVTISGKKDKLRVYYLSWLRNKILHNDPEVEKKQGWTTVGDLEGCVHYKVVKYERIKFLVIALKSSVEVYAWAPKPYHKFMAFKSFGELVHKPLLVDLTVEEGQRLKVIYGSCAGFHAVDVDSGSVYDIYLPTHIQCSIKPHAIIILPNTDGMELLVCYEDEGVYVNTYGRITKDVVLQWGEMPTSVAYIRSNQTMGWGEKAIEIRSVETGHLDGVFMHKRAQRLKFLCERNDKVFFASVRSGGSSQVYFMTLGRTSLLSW

[13] = tested on: Tyrosine-protein kinase ABL1 (Homo sapiens), P00519 [T315I]; assay: Binding affinity to human phosphorylated ABL1 T315I mutant (S229 to K512 residues) expressed in mammalian expression system assessed as residual binding level at 1 uM by Kinomescan method relative to control
Procedure, shortened: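 Kinome-wide selectivity panel run by the KINOMEscan method, with the test compound at a single concentration of 1 μM. Wild-type and mutant kinases were profiled in the same screen.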

[14] = molecular target: Dual specificity testis-specific protein kinase 1 (Homo sapiens) (UniProt Q15569); assay: Binding affinity to wild-type human full length TESK1 (R37 to S626 residues) expressed in bacterial expression system assessed as residual binding level at 1 uM by Kinomescan method relative to control
[15] = molecular target: Mitogen-activated protein kinase 11 (Homo sapiens) (UniProt Q15759); assay: Binding affinity to wild-type human full length p38-beta (M1 to Q364 residues) expressed in bacterial expression system assessed as residual binding level at 1 uM by Kinomescan method relative to control
[16] = molecular target: Calcium/calmodulin-dependent protein kinase type 1 (Homo sapiens) (UniProt Q14012); assay: Binding affinity to wild-type human full length CAMK1 (M1 to L370 residues) expressed in bacterial expression system assessed as residual binding level at 1 uM by Kinomescan method relative to control
Calcium/calmodulin-dependent protein kinase type 1 (Homo sapiens), sequence (Q14012 whole entry, looked up, the tested form may be a part): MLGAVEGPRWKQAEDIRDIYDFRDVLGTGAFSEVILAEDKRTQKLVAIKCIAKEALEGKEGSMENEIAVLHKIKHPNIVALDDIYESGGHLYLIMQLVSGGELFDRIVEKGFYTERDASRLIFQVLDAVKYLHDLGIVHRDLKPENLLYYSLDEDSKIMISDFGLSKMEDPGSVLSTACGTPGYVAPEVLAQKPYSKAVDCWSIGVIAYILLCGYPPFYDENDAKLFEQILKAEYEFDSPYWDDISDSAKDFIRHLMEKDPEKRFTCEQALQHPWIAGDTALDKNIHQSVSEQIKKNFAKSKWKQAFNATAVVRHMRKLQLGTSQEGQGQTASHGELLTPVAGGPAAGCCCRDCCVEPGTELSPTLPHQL

[17] = molecular target: Homeodomain-interacting protein kinase 1 (Homo sapiens) (UniProt Q86Z02); assay: Binding affinity to wild-type human partial length HIPK1 (M146 to I555 residues) expressed in mammalian expression system assessed as residual binding level at 1 uM by Kinomescan method relative to control
Homeodomain-interacting protein kinase 1 (Homo sapiens), sequence (Q86Z02 whole entry, looked up, the tested form may be a part): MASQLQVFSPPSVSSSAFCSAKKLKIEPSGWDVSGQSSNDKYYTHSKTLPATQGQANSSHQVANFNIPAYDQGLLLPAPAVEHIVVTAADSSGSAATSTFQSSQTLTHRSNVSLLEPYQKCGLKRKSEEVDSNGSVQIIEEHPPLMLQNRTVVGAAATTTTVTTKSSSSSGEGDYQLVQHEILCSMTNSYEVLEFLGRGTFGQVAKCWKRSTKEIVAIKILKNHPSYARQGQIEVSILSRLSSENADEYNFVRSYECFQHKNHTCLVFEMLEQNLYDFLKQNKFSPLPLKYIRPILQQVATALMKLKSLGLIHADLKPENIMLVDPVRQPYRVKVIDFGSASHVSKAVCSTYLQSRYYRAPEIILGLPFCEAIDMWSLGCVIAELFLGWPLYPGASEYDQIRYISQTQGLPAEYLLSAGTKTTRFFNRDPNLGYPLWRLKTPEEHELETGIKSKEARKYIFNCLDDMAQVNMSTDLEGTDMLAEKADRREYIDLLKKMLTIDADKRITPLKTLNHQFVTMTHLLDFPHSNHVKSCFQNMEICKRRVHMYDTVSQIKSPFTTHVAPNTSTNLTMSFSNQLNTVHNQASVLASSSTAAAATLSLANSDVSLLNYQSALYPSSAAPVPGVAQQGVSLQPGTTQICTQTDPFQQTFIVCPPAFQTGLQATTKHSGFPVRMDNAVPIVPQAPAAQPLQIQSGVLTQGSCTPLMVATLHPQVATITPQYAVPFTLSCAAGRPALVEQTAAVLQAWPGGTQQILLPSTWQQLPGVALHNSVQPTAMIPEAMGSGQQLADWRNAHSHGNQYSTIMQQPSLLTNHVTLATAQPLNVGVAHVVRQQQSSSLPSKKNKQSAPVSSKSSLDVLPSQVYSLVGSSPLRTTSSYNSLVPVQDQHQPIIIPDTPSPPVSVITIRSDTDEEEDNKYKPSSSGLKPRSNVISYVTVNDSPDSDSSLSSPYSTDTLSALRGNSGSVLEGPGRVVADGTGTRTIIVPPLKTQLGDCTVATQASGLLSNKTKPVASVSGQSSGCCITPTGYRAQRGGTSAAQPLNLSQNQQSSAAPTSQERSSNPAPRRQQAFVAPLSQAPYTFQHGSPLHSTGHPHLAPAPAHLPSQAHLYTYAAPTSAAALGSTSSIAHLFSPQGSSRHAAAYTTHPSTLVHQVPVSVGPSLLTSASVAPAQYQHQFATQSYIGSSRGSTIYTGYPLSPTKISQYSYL

[18] = molecular target: Inhibitor of nuclear factor kappa-B kinase subunit alpha (Homo sapiens) (UniProt O15111); assay: Binding affinity to wild-type human full length IKK-alpha (M1 to E745 residues) expressed in mammalian expression system assessed as residual binding level at 1 uM by Kinomescan method relative to control; procedure, shortened: as §1
[19] = molecular target: Fibroblast growth factor receptor 4 (Homo sapiens) (UniProt P22455); assay: Binding affinity to wild-type human partial length FGFR4 (G402 to E713 residues) expressed in bacterial expression system assessed as residual binding level at 1 uM by Kinomescan method relative to control
[20] = molecular target: Cyclin-dependent kinase-like 5 (Homo sapiens) (UniProt O76039); assay: Binding affinity to wild-type human partial length CDKL5 (M1 to S337 residues) expressed in mammalian expression system assessed as residual binding level at 1 uM by Kinomescan method relative to control
[21] = molecular target: Activin receptor type-1-like (Homo sapiens) (UniProt P37023); assay: Binding affinity to wild-type human ACVRL1 (L164 to Q503 residues) expressed in bacterial expression system assessed as residual binding level at 1 uM by Kinomescan method relative to control
[22] = molecular target: Tyrosine-protein kinase ITK/TSK (Homo sapiens) (UniProt Q08881); assay: Binding affinity to wild-type human partial length ITK (R335 to L620 residues) expressed in bacterial expression system assessed as residual binding level at 1 uM by Kinomescan method relative to control
[23] = tested on: ALK tyrosine kinase receptor (Homo sapiens), Q9UM73 [C1156Y]; assay: Binding affinity to wild-type human partial length ALK C1156Y mutant (I1088 to E1409 residues) expressed in mammalian expression system assessed as residual binding level at 1 uM by Kinomescan method relative to control
ALK tyrosine kinase receptor (Homo sapiens), Q9UM73 [C1156Y], sequence (Q9UM73 whole entry C1156Y, looked up, the tested form may be a part): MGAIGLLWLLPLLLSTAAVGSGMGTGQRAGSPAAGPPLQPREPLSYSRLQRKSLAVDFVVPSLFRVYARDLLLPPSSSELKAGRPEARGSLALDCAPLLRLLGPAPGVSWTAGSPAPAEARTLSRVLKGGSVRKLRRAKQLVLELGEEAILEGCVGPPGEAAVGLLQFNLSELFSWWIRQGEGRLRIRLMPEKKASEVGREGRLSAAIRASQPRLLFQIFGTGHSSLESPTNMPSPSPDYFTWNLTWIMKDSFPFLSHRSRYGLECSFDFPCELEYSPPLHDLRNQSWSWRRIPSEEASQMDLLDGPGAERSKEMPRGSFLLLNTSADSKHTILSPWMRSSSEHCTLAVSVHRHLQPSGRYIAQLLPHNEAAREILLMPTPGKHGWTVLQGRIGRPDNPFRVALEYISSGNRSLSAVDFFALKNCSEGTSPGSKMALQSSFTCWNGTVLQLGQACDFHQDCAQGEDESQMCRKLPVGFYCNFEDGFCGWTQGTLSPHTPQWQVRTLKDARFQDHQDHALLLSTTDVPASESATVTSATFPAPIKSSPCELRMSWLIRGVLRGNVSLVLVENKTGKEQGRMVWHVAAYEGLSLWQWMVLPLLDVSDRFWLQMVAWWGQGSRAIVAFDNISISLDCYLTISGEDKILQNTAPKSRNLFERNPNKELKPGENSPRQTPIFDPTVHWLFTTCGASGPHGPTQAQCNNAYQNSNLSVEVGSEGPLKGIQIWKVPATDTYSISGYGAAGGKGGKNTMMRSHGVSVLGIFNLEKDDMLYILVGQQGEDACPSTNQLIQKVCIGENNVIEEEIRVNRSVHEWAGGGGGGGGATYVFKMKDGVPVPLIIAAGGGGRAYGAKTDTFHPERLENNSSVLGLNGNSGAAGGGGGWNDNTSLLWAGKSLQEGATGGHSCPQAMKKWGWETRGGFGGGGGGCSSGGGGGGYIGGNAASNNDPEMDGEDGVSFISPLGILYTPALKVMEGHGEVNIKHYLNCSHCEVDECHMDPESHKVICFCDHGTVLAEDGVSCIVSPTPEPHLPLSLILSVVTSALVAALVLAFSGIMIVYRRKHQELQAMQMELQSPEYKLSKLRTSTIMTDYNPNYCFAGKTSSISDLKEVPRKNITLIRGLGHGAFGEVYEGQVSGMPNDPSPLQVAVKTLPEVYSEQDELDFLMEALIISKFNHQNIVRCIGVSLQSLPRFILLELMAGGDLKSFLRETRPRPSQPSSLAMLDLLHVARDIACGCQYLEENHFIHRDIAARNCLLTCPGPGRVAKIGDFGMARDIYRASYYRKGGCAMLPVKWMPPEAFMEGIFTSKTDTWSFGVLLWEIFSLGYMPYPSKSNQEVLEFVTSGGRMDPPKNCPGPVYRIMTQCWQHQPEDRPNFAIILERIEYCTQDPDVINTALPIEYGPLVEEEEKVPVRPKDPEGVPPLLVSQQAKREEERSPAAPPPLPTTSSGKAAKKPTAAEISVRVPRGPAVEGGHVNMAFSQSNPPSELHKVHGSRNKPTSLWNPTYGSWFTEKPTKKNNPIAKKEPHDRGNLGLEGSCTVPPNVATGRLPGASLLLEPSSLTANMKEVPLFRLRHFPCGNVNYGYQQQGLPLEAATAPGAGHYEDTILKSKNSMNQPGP

C=CC(=O)Nc1cc(Nc2ncc(Cl)c(Nc3ccccc3S(=O)(=O)C(C)C)n2)c(OC)cc1N(C)CCN(C)C
IC50 (Activated CDC42 kinase 1): 13 nM
Activity [1]: 14%
Activity [2]: 81%
Activity [3]: 49%
Activity [4]: 39%
Activity [5]: 59%
concentration at 8 h [6]: 10 nM
Activity [7]: 74%
Activity [8]: 45%
Activity [9]: 99%
Activity [10]: 29%
Activity [11]: 100%
Activity [12]: 87%
Activity [13]: 0.35%
Activity [14]: 91%
Activity [15]: 96%
Activity [16]: 40%
Activity [17]: 57%
Activity [18]: 96%
Activity [19]: 9.6%
Activity [20]: 91%
Activity [21]: 30%
Activity [22]: 0.1%
Activity [23]: 0.2%

From ChEMBL document CHEMBL4382192, “Discovery of a potent dual ALK and EGFR T790M inhibitor” (Eur J Med Chem, 2017)
